Data taken from ChEMBL document CHEMBL1275290, “4-Aminoquinoline derived antimalarials: synthesis, antiplasmodial activity and heme polymerization inhibition studies” (Eur J Med Chem, 2010).

Key:
[1] = Binding affinity to hematin measured as association constant for 1:1 (hematin-compound) complex formation at pH 7.5
Outline: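 Spectrophotometric titration of hematin with compound in 40% aqueous DMSO, 20 mM HEPES, pH 7.5, 25 °C; hematin held in monomeric state. Association constant for 1:1 compound:hematin complex; means ± SD from at least three experiments in duplicate.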

[2] = tested on: Plasmodium falciparum; test: Antimalarial activity against chloroquine-resistant Plasmodium falciparum Dd2 after 72 hrs by SYBR Green I fluorescence based method; assay type: functional, organism-based; conditions: Dd2, 72 h
Outline: (§1)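 Asynchronous continuous P. falciparum cultures diluted with uninfected erythrocytes in RPMI-1640 + 0.5% Albumax II to 0.2% parasitemia, 2% hematocrit. Compounds from 10 mM DMSO stock diluted in medium (0.1 nM–100 range). 72 h incubation under standard culture conditions; SYBR Green I fluorescence read (ex 497/em 520 nm). Triplicate experiments; IC50 from variable-slope sigmoidal dose–response fits.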

[3] = Inhibition of beta-hematin polymerization by UV spectrophotometry based BHIA assay relative to untreated hemin control; assay type: functional
Outline: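 IC50 expressed as millimolar equivalents of compound relative to hemin needed to block beta-hematin formation by 50%. Triplicate readings converted to percent inhibition versus drug-free hemozoin control; IC50 from sigmoidal dose-response non-linear regression. Means ± SD from at least three experiments in duplicate.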

[4] = tested on: Plasmodium falciparum; test: Resistance index, ratio of IC50 for chloroquine-resistant Plasmodium falciparum Dd2 to IC50 for chloroquine-sensitive Plasmodium falciparum D6; assay type: functional
Outline: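 Ratio of Dd2 IC50 to D6 IC50, each from the 72 h SYBR Green I growth assay (0.2% parasitemia, 2% hematocrit, RPMI-1640 + 0.5% Albumax II), triplicate, IC50 from variable-slope sigmoidal fits.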

[5] = tested on: Plasmodium falciparum; test: Antimalarial activity against chloroquine-sensitive Plasmodium falciparum D6 after 72 hrs by SYBR Green I fluorescence based method; assay type: functional, organism-based; conditions: D6, 72 h; outline: as §1

Row | Structure (SMILES) | log Ks [1] | IC50 [2] [nM] | IC50 [3] [mMequiv] | Ratio IC50 [4] | IC50 [5] [nM]
1 | CCN(CC)C(=S)NCCCNc1ccnc2cc(Cl)ccc12 | 5.34 | 125 | 0.15 | 1.21 | 103
2 | S=C(NCCCNc1ccnc2cc(Cl)ccc12)N1CCOCC1 | 4.94 | 556 | 0.34 | 3.08 | 180
3 | CN1CCN(C(=S)NCCCNc2ccnc3cc(Cl)ccc23)CC1 | 4.98 | 68.4 | 0.35 | 1.16 | 59.1
4 | CN(C)C(=S)NCCCNc1ccnc2cc(Cl)ccc12 | 4.87 |  | 0.55 |  | 140
5 | CC(C)N(C(=S)NCCCNc1ccnc2cc(Cl)ccc12)C(C)C | 4.95 | 202 | 0.33 | 1.25 | 161
6 | S=C(NCCCNc1ccnc2cc(Cl)ccc12)Nc1ccc(Cl)cc1 | 4.23 |  | 0.48 |  | 234
7 | CCN(CC)CCCC(C)Nc1ccnc2cc(Cl)ccc12 (configuration not stated) [CHLOROQUINE] |  |  | 0.17 |  | 
8 | CNC(=S)NCCCNc1ccnc2cc(Cl)ccc12 | 4.57 | 213 | 0.66 | 1.2 | 177
9 | S=C(NCCCNc1ccnc2cc(Cl)ccc12)N1CCN(c2ccccc2)CC1 | 5.37 | 50.5 | 0.17 | 1.76 | 28.7
10 | S=C(NCCCNc1ccnc2cc(Cl)ccc12)NCCCNc1ccnc2cc(Cl)ccc12 | 5.38 | 280 | 0.27 | 2.18 | 128
11 | S=C(NCCCNc1ccnc2cc(Cl)ccc12)N1CCCCC1 | 5.24 | 104 | 0.29 | 0.99 | 104
12 | S=C(NCCCNc1ccnc2cc(Cl)ccc12)N1CCCC1 | 4.98 | 142 | 0.35 | 1.11 | 128
13 | S=C(NCCCNc1ccnc2cc(Cl)ccc12)NC1CC1 | 5.67 | 14.1 | 0.11 | 0.59 | 23.9
14 | S=C(NCCCNc1ccnc2cc(Cl)ccc12)N1CCNCC1 | 4.46 | 778 | 0.69 | 2.33 | 333
